Test results reported in ChEMBL document CHEMBL3588757, “Structure-based design, synthesis and biological testing of piperazine-linked bis-epipodophyllotoxin etoposide analogs” (Bioorg Med Chem, 2015).

Columns and labels:
Format in all cases: functional
[1] = system: NCI-H460; assay: Cytotoxicity against human NCI-H460 cells assessed as cell growth at 0.5 uM by SRB assay; conditions: read-out: Activity
[2] = system: 786-0; assay: Cytotoxicity against human 786-0 cells assessed as cell growth at 0.5 uM by SRB assay; conditions: read-out: Activity
[3] = system: HL-60(TB); assay: Cytotoxicity against human HL-60(TB) cells assessed as cell growth at 0.5 uM by SRB assay; conditions: read-out: Activity
In short: (§1)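 Measured in the NCI-60 human tumour cell line panel using five-dose testing. Growth was recorded at each dose for each cell line, and a GI50 was derived for each line.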

[4] = system: SNB-75; assay: Cytotoxicity against human SNB75 cells assessed as cell growth at 50 uM by SRB assay; conditions: read-out: Activity
[5] = system: MDA-MB-435; assay: Cytotoxicity against human MDA-MB-435 cells assessed as cell growth at 0.05 uM by SRB assay; conditions: read-out: Activity
[6] = system: MDA-MB-468; assay: Cytotoxicity against human MDA-MB-468 cells assessed as cell growth at 0.5 uM by SRB assay; conditions: read-out: Activity
[7] = system: PC-3; assay: Cytotoxicity against human PC3 cells assessed as cell growth at 50 uM by SRB assay; conditions: read-out: Activity
[8] = system: SK-MEL-2; assay: Cytotoxicity against human SK-MEL-2 cells by SRB assay
In short: (§2)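 NCI-60 panel screen; 5-dose testing giving GI50 per cell line, plus a single 10 µM one-dose test. Method details not given beyond the NCI screen.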

[9] = system: NCI-H460; assay: Cytotoxicity against human NCI-H460 cells assessed as cell growth at 0.05 uM by SRB assay; conditions: read-out: Activity
[10] = system: A498; assay: Cytotoxicity against human A498 cells assessed as cell growth at 0.005 uM by SRB assay; conditions: read-out: Activity
[11] = system: UACC-257; assay: Cytotoxicity against human UACC257 cells assessed as cell growth at 0.005 uM by SRB assay; conditions: read-out: Activity
[12] = system: M14; assay: Cytotoxicity against human M14 cells assessed as cell growth at 5 uM by SRB assay; conditions: read-out: Activity
[13] = system: BT-549; assay: Cytotoxicity against human BT549 cells assessed as cell growth at 5 uM by SRB assay; conditions: read-out: Activity
[14] = system: SK-MEL-28; assay: Cytotoxicity against human SK-MEL-28 cells by SRB assay; in short: as §2
[15] = system: PC-3; assay: Cytotoxicity against human PC3 cells assessed as cell growth at 0.5 uM by SRB assay; conditions: read-out: Activity
[16] = system: HCC 2998; assay: Cytotoxicity against human HCC2998 cells assessed as cell growth at 0.005 uM by SRB assay; conditions: read-out: Activity; in short: as §1
[17] = system: SNB-75; assay: Cytotoxicity against human SNB75 cells assessed as cell growth at 0.5 uM by SRB assay; conditions: read-out: Activity
[18] = system: OVCAR-3; assay: Cytotoxicity against human OVCAR3 cells assessed as cell growth at 0.5 uM by SRB assay; conditions: read-out: Activity
[19] = system: ACHN; assay: Cytotoxicity against human ACHN cells assessed as cell growth at 0.5 uM by SRB assay; conditions: read-out: Activity
[20] = system: SF-295; assay: Cytotoxicity against human SF295 cells assessed as cell growth at 0.05 uM by SRB assay; conditions: read-out: Activity
[21] = system: SNB-75; assay: Cytotoxicity against human SNB75 cells by SRB assay; in short: as §2
[22] = system: RXF 393; assay: Cytotoxicity against human RXF393 cells assessed as cell growth at 0.005 uM by SRB assay; conditions: read-out: Activity
[23] = system: UACC-257; assay: Cytotoxicity against human UACC257 cells by SRB assay; in short: as §2
[24] = system: SR; assay: Cytotoxicity against human SR cells by SRB assay; in short: as §2
[25] = system: OVCAR-8; assay: Cytotoxicity against human OVCAR8 cells assessed as cell growth at 0.05 uM by SRB assay; conditions: read-out: Activity
[26] = system: SW-620; assay: Cytotoxicity against human SW620 cells assessed as cell growth at 50 uM by SRB assay; conditions: read-out: Activity
[27] = system: SNB-19; assay: Cytotoxicity against human SNB19 cells assessed as cell growth at 0.05 uM by SRB assay; conditions: read-out: Activity
[28] = system: M14; assay: Cytotoxicity against human M14 cells assessed as cell growth at 0.5 uM by SRB assay; conditions: read-out: Activity
[29] = system: NCI-H23; assay: Cytotoxicity against human NCI-H23 cells by SRB assay; in short: as §2
[30] = system: A549; assay: Cytotoxicity against human A549/ATCC cells assessed as cell growth at 0.005 uM by SRB assay; conditions: read-out: Activity
[31] = system: SR; assay: Cytotoxicity against human SR cells assessed as cell growth at 5 uM by SRB assay; conditions: read-out: Activity
[32] = system: MDA-MB-468; assay: Cytotoxicity against human MDA-MB-468 cells assessed as cell growth at 0.05 uM by SRB assay; conditions: read-out: Activity
[33] = system: SF-295; assay: Cytotoxicity against human SF295 cells by SRB assay; in short: as §2
[34] = system: DU-145; assay: Cytotoxicity against human DU145 cells assessed as cell growth at 0.005 uM by SRB assay; conditions: read-out: Activity
[35] = system: SK-MEL-5; assay: Cytotoxicity against human SK-MEL-5 cells by SRB assay; in short: as §2
[36] = system: MDA-MB-231; assay: Cytotoxicity against human MDA-MB-231/ATCC cells assessed as cell growth at 0.5 uM by SRB assay; conditions: read-out: Activity
[37] = system: SK-MEL-28; assay: Cytotoxicity against human SK-MEL-28 cells assessed as cell growth at 0.05 uM by SRB assay; conditions: read-out: Activity
[38] = system: SK-MEL-2; assay: Cytotoxicity against human SK-MEL-2 cells assessed as cell growth at 0.05 uM by SRB assay; conditions: read-out: Activity
[39] = system: A549; assay: Cytotoxicity against human A549/ATCC cells assessed as cell growth at 50 uM by SRB assay; conditions: read-out: Activity
[40] = Cytotoxicity against human NCI-ADR-RES cells assessed as cell growth at 50 uM by SRB assay; conditions: read-out: Activity
[41] = system: RPMI-8226; assay: Cytotoxicity against human RPMI8226 cells assessed as cell growth at 0.05 uM by SRB assay; conditions: read-out: Activity
[42] = read-out: LC50 (the source's name)
[43] = read-out: pLC50 (the source's name) (converted)

## COc1cc([C@@H]2c3cc4c(cc3[C@@H](NC(=O)CN3CCN(CCCCCCN5CCN(CC(=O)N[C@@H]6c7cc8c(cc7[C@@H](c7cc(OC)c(O)c(OC)c7)[C@H]7C(=O)OC[C@@H]76)OCO8)CC5)CC3)[C@H]3COC(=O)[C@H]23)OCO4)cc(OC)c1O
[1]
  growth at 0.5 µM: 35%
[2]
  growth at 0.5 µM: 82%
[3]
  growth at 0.5 µM: 60%
[4]
  growth at 50 µM: -31%
[5]
  growth at 0.05 µM: 96%
[6]
  growth at 0.5 µM: 83%
[7]
  growth at 50 µM: 25%
[8]; read-out: GI50
  GI50: 11.3 µM
[8]; [42]
  CC50: > 50 µM
[8]; read-out: TGI
  TGI: 35.5 µM
[8]; read-out: pGI50 (converted)
  GI50: 11.2 µM
[8]; [43]
  CC50: > 50.1 µM
[8]; read-out: pTGI (converted)
  TGI: 35.5 µM
[9]
  growth at 0.05 µM: 89%
[10]
  growth at 0.005 µM: 82%
[11]
  growth at 0.005 µM: 99%
[12]
  growth at 5 µM: 35%
[13]
  growth at 5 µM: -5%
[14]; read-out: GI50
  GI50: 6.52 µM
[14]; [42]
  CC50: > 50 µM
[14]; read-out: TGI
  TGI: > 50 µM
[14]; read-out: pGI50 (converted)
  GI50: 6.46 µM
[14]; [43]
  CC50: > 50.1 µM
[14]; read-out: pTGI (converted)
  TGI: > 50.1 µM
[15]
  growth at 0.5 µM: 80%
[16]
  growth at 0.005 µM: 104%
[17]
  growth at 0.5 µM: 61%
[18]
  growth at 0.5 µM: 103%
[19]
  growth at 0.5 µM: 95%
[20]
  growth at 0.05 µM: 93%
[21]; read-out: GI50
  GI50: 0.957 µM
[21]; [42]
  CC50: > 50 µM
[21]; read-out: TGI
  TGI: 12.8 µM
[21]; read-out: pGI50 (converted)
  GI50: 0.955 µM
[21]; [43]
  CC50: > 50.1 µM
[21]; read-out: pTGI (converted)
  TGI: 12.9 µM
[22]
  growth at 0.005 µM: 99%
[23]; read-out: GI50
  GI50: 18.9 µM
[23]; [42]
  CC50: > 50 µM
[23]; read-out: TGI
  TGI: > 50 µM
[23]; read-out: pGI50 (converted)
  GI50: 19.1 µM
[23]; [43]
  CC50: > 50.1 µM
[23]; read-out: pTGI (converted)
  TGI: > 50.1 µM
[24]; read-out: GI50
  GI50: 0.106 µM
[24]; [42]
  CC50: > 50 µM
[24]; read-out: TGI
  TGI: > 50 µM
[24]; read-out: pGI50 (converted)
  GI50: 0.105 µM
[24]; [43]
  CC50: > 50.1 µM
[24]; read-out: pTGI (converted)
  TGI: > 50.1 µM
[25]
  growth at 0.05 µM: 108%
[26]
  growth at 50 µM: 4%
[27]
  growth at 0.05 µM: 95%
[28]
  growth at 0.5 µM: 79%
[29]; read-out: GI50
  GI50: 3.82 µM
[29]; [42]
  CC50: > 50 µM
[29]; read-out: TGI
  TGI: 38.6 µM
[29]; read-out: pGI50 (converted)
  GI50: 3.8 µM
[29]; [43]
  CC50: > 50.1 µM
[29]; read-out: pTGI (converted)
  TGI: 38.9 µM
[30]
  growth at 0.005 µM: 99%
[31]
  growth at 5 µM: 6%
[32]
  growth at 0.05 µM: 89%
[33]; read-out: GI50
  GI50: 4.92 µM
[33]; [42]
  CC50: > 50 µM
[33]; read-out: TGI
  TGI: > 50 µM
[33]; read-out: pGI50 (converted)
  GI50: 4.9 µM
[33]; [43]
  CC50: > 50.1 µM
[33]; read-out: pTGI (converted)
  TGI: > 50.1 µM
[34]
  growth at 0.005 µM: 102%
[35]; read-out: GI50
  GI50: 6.93 µM
[35]; [42]
  CC50: > 50 µM
[35]; read-out: TGI
  TGI: > 50 µM
[35]; read-out: pGI50 (converted)
  GI50: 6.92 µM
[35]; [43]
  CC50: > 50.1 µM
[35]; read-out: pTGI (converted)
  TGI: > 50.1 µM
[36]
  growth at 0.5 µM: 97%
[37]
  growth at 0.05 µM: 106%
[38]
  growth at 0.05 µM: 100%
[39]
  growth at 50 µM: -37%
[40]
  growth at 50 µM: 87%
[41]
  growth at 0.05 µM: 86%
